Experimental data as given in ChEMBL document CHEMBL1141213, “Lysosomotropism of basic cathepsin K inhibitors contributes to increased cellular potencies against off-target cathepsins and reduced functional selectivity” (J Med Chem, 2005).

How the values were obtained:
Cathepsin S [1] = biological target: T1, Cathepsin S (Mus musculus, UniProt O70370); assay: Inhibitory activity against mouse cathepsin S in mouse splenocytes; type: cell-based
Outline: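 Splenocytes from 8–10-week C57Bl/6 mouse spleens, red cells lysed in NH4Cl buffer, suspended at 2.5×10^7 cells/mL in RPMI/HEPES pH 7. Preincubated with compound 60 min at 37 °C, then iodinated probe BIL-DMK (1 nM) added for 20 min.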

A20 = assay: Effect of compound on antigen presentation in mouse A20 cells transfected with PC-specific mIgM by IL-2 secretion; type: functional, cell-based
Outline: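 A20 cells transfected with PC-specific mIgM (1×10^5) preincubated with compound 60 min at 37 °C in RPMI 1640 with 10% FBS, glutamine and β-mercaptoethanol. DO.11.10 T cells (1×10^5) and PC-OVA antigen (30 μg/mL) added, then incubated overnight. IL-2 secreted into medium measured by ELISA. IC50 taken against DMSO as the no-inhibition control; at least duplicate experiments.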

Cathepsin S [2] = biological target: T1, Cathepsin S; assay: Inhibitory activity against mouse cathepsin S
[3] = Partition co-efficient, logP of the compound; type: physicochemical; settings: octanol/water
[4] = Dissociation constant, pKa of the compound; type: physicochemical
Cathepsin S [5] = biological target: T2, Cathepsin S (Homo sapiens, UniProt P25774); assay: Inhibitory activity against human cathepsin S
T2 sequence (P25774 whole entry): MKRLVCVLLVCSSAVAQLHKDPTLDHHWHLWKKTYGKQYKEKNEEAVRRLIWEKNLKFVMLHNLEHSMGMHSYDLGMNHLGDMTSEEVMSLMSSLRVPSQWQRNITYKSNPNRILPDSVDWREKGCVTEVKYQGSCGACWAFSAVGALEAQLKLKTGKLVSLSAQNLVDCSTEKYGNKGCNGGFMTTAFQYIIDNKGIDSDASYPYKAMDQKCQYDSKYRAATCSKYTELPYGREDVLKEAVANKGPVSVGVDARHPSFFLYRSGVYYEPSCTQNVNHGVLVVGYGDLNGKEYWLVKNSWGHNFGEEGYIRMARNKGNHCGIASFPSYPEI

Cathepsin S [6] = biological target: T2, Cathepsin S; assay: Inhibitory activity against human cathepsin S expressed in ramos cells; type: cell-based
Cathepsin B [7] = biological target: T3, Cathepsin B (Homo sapiens, UniProt P07858); assay: Inhibitory activity against human cathepsin B expressed in HepG2 cells; type: cell-based
Procathepsin L [8] = biological target: T4, Procathepsin L (Homo sapiens, UniProt P07711); assay: Inhibitory activity against human cathepsin L
T4 sequence (P07711 whole entry): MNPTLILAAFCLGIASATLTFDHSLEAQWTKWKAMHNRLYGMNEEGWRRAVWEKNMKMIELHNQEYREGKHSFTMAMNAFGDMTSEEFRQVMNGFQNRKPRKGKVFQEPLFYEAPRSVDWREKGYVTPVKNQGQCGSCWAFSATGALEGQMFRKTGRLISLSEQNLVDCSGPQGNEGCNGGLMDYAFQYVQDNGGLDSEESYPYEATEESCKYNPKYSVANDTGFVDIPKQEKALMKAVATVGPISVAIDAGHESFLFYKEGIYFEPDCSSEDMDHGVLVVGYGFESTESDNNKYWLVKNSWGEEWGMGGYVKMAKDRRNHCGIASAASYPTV

Cathepsin B [9] = biological target: T3, Cathepsin B; assay: Inhibitory activity against human cathepsin B
Cathepsin K [10] = biological target: Cathepsin K (Homo sapiens, UniProt P43235); assay: Inhibitory activity against humanized rabbit cathepsin K; parameters: species or system Oryctolagus cuniculus
Procathepsin L [11] = biological target: T4, Procathepsin L; assay: Inhibitory activity against human cathepsin L expressed in HepG2 cells; type: cell-based
[12] = Volume of distribution in rat administered with 5 mg/kg, iv; type: ADME, organism-based; parameters: dose 5 mg/kg, route intravenous; settings: in vivo, read-out: Vdss
Rattus norvegicus [13] = assay: Plasma concentration in rat at 5 mg/kg, iv; type: ADME, organism-based; parameters: dose 5 mg/kg, route intravenous; settings: in vivo
Outline: (§1)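 Rats dosed 10 mg/kg po or 5 mg/kg iv; tissues and plasma taken 2 h after dosing. Tissue weighed, homogenized in 2 volumes water, then 3 volumes acetonitrile with internal standard, homogenized again and centrifuged. Supernatant quantified by LC-MS/MS against a standard curve from spiked rat plasma.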

Cathepsin K [14] = biological target: T5, Cathepsin K (Oryctolagus cuniculus, UniProt P43236); assay: Inhibitory activity against rabbit cathepsin K
T5 sequence (P43236 whole entry): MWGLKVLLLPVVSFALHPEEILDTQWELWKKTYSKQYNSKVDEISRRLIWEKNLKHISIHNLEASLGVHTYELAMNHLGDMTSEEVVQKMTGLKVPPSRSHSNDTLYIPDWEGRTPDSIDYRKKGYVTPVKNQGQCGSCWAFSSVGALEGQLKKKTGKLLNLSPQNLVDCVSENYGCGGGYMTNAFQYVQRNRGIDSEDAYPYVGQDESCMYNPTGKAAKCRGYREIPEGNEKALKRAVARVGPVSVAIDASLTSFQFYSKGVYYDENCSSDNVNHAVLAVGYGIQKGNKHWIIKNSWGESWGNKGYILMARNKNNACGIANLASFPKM

Osteoclast = assay: Effect of compound on degradation of collagen in osteoclast bone resorption assay; type: functional, cell-based; settings: Oryctolagus cuniculus
Rattus norvegicus [15] = assay: Volume of distribution in rat administered with 10 mg/kg, po; type: ADME, organism-based; parameters: dose 10 mg/kg, route oral; settings: in vivo
Rattus norvegicus [16] = assay: Plasma concentration in rat at 10 mg/kg, po; type: ADME, organism-based; parameters: dose 10 mg/kg, route oral; settings: in vivo; outline: as §1

T1 sequence (O70370 whole entry): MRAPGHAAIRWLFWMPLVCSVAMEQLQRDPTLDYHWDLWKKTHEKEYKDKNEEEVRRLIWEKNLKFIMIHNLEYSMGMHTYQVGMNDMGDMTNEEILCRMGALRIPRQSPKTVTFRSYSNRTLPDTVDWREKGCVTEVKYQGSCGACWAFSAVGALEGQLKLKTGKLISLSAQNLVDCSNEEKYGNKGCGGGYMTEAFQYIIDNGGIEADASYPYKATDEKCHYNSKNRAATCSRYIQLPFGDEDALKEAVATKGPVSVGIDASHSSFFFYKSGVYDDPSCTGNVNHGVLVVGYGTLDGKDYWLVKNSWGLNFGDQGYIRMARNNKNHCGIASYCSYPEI

Row | Structure (SMILES) | IC50 (Cathepsin S [1]) | IC50 (A20) | IC50 (Cathepsin S [2]) | logP [3] | pKa [4] | IC50 (Cathepsin S [5]) | IC50 (Cathepsin S [6]) | IC50 (Cathepsin B [7]) | IC50 (Procathepsin L [8]) | IC50 (Cathepsin B [9]) | IC50 (Cathepsin K [10]) | IC50 (Procathepsin L [11]) | Vd [12] | concentration (Rattus norvegicus [13]) | IC50 (Cathepsin K [14]) | IC50 (Osteoclast) | Vdss (Rattus norvegicus [15]) | concentration (Rattus norvegicus [16])
1 | CN1CCN(c2nc(-c3ccc(C(=O)NC4(C(=O)NCC(F)(F)F)CCCCC4)cc3)cs2)CC1 | > 10000 nM | > 100000 nM | 33000 nM | 2.9 | 6.84 |  |  |  |  |  |  |  |  |  |  |  |  | 
2 | N#CCNC(=O)[C@H](CC1CCCCC1)NC(=O)c1ccccc1 | 40 nM | 1220 nM | 13 nM |  |  | 5.3 nM | 10 nM | 940 nM | 55 nM | 19000 nM | 1030 nM | 230 nM |  |  |  |  |  | 
3 | N#CCNC(=O)C1(NC(=O)c2ccc(N3CCOCC3)cc2)CCCCC1 | 8500 nM | > 100000 nM | 4500 nM | 0.98 |  | 52000 nM | 4800 nM | 4400 nM | 32000 nM | 15400 nM | 19 nM | > 10000 nM | 1.9 L/kg | 170 nM | 72 nM | 580 nM |  | 
4 | CCCN1CCN(c2ccc(C(=O)NC3(C(=O)NCC#N)CCCCC3)cc2)CC1 [BALICATIB] | 480 nM | 6180 nM | 6350 nM | 1.81 | 7.76 | 65000 nM | 2900 nM | 61 nM | 503 nM | 4800 nM |  | 48 nM |  |  |  |  | 4.7 L/kg | 
5 | CC(C)C[C@@H](C(=O)NCC#N)c1cccc(-c2ccc(N3CCNCC3)cc2)c1 | 740 nM | 8600 nM | 34100 nM | 3.46 | 8.77 | 20000 nM | 1340 nM | 4400 nM | 2600 nM | 86000 nM | 7.8 nM | 320 nM |  |  | 33 nM | 149 nM |  | 
6 | N#CCNC(=O)C1(NC(=O)c2ccc(-c3csc(N4CCOCC4)n3)cc2)CCCCC1 | 6700 nM | > 100000 nM | 8500 nM |  |  | 27000 nM | > 10000 nM | 2900 nM | 24000 nM | 4200 nM | 2.3 nM | > 10000 nM |  |  | 9.5 nM | 41 nM |  | 
7 | CN1CCN(c2nc(-c3ccc(C(=O)NC4(C(=O)NCC#N)CCCCC4)cc3)cs2)CC1 | 318 nM | 6200 nM | 5400 nM | 2.3 | 7.01 | 47000 nM | 790 nM | 17 nM | 6300 nM | 1100 nM | 0.25 nM | 340 nM |  |  | 0.5 nM |  | 11 L/kg | 2400 nM
